Reference: ChEMBL document CHEMBL1122774, “Tri- and tetrapeptide analogues of kinins as potential renal vasodilators” (J Med Chem, 1984)
Square brackets hold non-standard residues; d marks the D form. Peptide text beside a SMILES is read from it. * marks the point of attachment. Butanoyl(4-(4-HOPh)) = O=C(CCCc1ccc(O)cc1)*

tested on: Canis familiaris; assay: In vivo percent change in canine renal blood flow (RBF) at 300 ug/Kg/min.; assay type: functional, Canis lupus familiaris, Kidney
Summary of the method: (§1)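 Primary screen in anesthetized dogs (7-17 kg). Drug infused separately at 3, 30 and 300 µg/(kg min), each infusion lasting 5 min, at about 15-min intervals. Read-outs are renal blood flow, mean arterial blood pressure, heart rate, and RVR (MABP / mean RBF), as percent change. Significance thresholds are defined per number of dogs; n = 1-3 dogs.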

Compared with `O=C(NCC(=O)N1CCC[C@H]1C(=O)O)[C@@H](Cc1ccccc1)NC(=O)[C@@H]1CCCN1C(=O)CCCc1ccc(O)cc1` ({Butanoyl(4-(4-HOPh))}-P[dF]GP-OH), `N=C(N)NCCC[C@H](NC(=O)[C@@H]1Cc2ccccc2CN1C(=O)CCCc1ccc(O)cc1)C(=O)O` is lower in Change: -1% for the first, -12% for the second.

tested on: Canis familiaris; assay: In vivo percent change in canine mean arterial blood pressure (MABP) at 300 ug/Kg/min.; assay type: functional, Canis lupus familiaris; summary of the method: as §1

Compared with `O=C(NCC(=O)N1CCC[C@H]1C(=O)O)[C@@H](Cc1ccccc1)NC(=O)[C@@H]1CCCN1C(=O)CCCc1ccc(O)cc1` ({Butanoyl(4-(4-HOPh))}-P[dF]GP-OH), `N=C(N)NCCC[C@H](NC(=O)[C@@H]1Cc2ccccc2CN1C(=O)CCCc1ccc(O)cc1)C(=O)O` is lower in Change: -1% for the first, -2% for the second.

tested on: Canis familiaris; assay: In vivo percent change in canine mean arterial blood pressure (MABP) at 3 ug/Kg/min.; assay type: functional, Canis lupus familiaris; summary of the method: as §1

First: O=C(NCC(=O)N1CCC[C@H]1C(=O)O)[C@@H](Cc1ccccc1)NC(=O)[C@@H]1CCCN1C(=O)CCCc1ccc(O)cc1 ({Butanoyl(4-(4-HOPh))}-P[dF]GP-OH)
Second: N=C(N)NCCC[C@H](NC(=O)[C@@H]1Cc2ccccc2CN1C(=O)CCCc1ccc(O)cc1)C(=O)O
The Change of the first is higher: 0% for the first, -1% for the second.

tested on: Canis familiaris; assay: In vivo percent change in canine renal vascular resistance (RVR) at 3 ug/Kg/min.; assay type: functional, Canis lupus familiaris; summary of the method: as §1

Going from `O=C(NCC(=O)N1CCC[C@H]1C(=O)O)[C@@H](Cc1ccccc1)NC(=O)[C@@H]1CCCN1C(=O)CCCc1ccc(O)cc1` ({Butanoyl(4-(4-HOPh))}-P[dF]GP-OH) to `N=C(N)NCCC[C@H](NC(=O)[C@@H]1Cc2ccccc2CN1C(=O)CCCc1ccc(O)cc1)C(=O)O`, the Change falls from -2% to -6%.

tested on: Canis familiaris; assay: In vivo percent change in canine heart rate at 3 ug/Kg/min.; assay type: functional, Canis lupus familiaris; summary of the method: as §1

`O=C(NCC(=O)N1CCC[C@H]1C(=O)O)[C@@H](Cc1ccccc1)NC(=O)[C@@H]1CCCN1C(=O)CCCc1ccc(O)cc1` ({Butanoyl(4-(4-HOPh))}-P[dF]GP-OH) and `N=C(N)NCCC[C@H](NC(=O)[C@@H]1Cc2ccccc2CN1C(=O)CCCc1ccc(O)cc1)C(=O)O` are the same in Change: 1% for the first, 1% for the second.

tested on: Canis familiaris; assay: In vivo percent change in canine mean arterial blood pressure (MABP) at 30 ug/Kg/min.; assay type: functional, Canis lupus familiaris; summary of the method: as §1

First: O=C(NCC(=O)N1CCC[C@H]1C(=O)O)[C@@H](Cc1ccccc1)NC(=O)[C@@H]1CCCN1C(=O)CCCc1ccc(O)cc1 ({Butanoyl(4-(4-HOPh))}-P[dF]GP-OH)
Second: N=C(N)NCCC[C@H](NC(=O)[C@@H]1Cc2ccccc2CN1C(=O)CCCc1ccc(O)cc1)C(=O)O
The Change of the first is lower: -1% for the first, 1% for the second.

tested on: Canis familiaris; assay: Renal vasodilator activity in anesthetized dogs and percent change in renal vascular resistance (RVR) was determined at 30 ug/Kg/min; assay type: functional, Canis lupus familiaris; summary of the method: as §1

`O=C(NCC(=O)N1CCC[C@H]1C(=O)O)[C@@H](Cc1ccccc1)NC(=O)[C@@H]1CCCN1C(=O)CCCc1ccc(O)cc1` ({Butanoyl(4-(4-HOPh))}-P[dF]GP-OH) and `N=C(N)NCCC[C@H](NC(=O)[C@@H]1Cc2ccccc2CN1C(=O)CCCc1ccc(O)cc1)C(=O)O` are the same in Change: -1% for the first, -1% for the second.

tested on: Canis familiaris; assay: In vivo percent change in canine renal vascular resistance (RVR) at 300 ug/Kg/min.; assay type: functional, Canis lupus familiaris; summary of the method: as §1

Compared with `O=C(NCC(=O)N1CCC[C@H]1C(=O)O)[C@@H](Cc1ccccc1)NC(=O)[C@@H]1CCCN1C(=O)CCCc1ccc(O)cc1` ({Butanoyl(4-(4-HOPh))}-P[dF]GP-OH), `N=C(N)NCCC[C@H](NC(=O)[C@@H]1Cc2ccccc2CN1C(=O)CCCc1ccc(O)cc1)C(=O)O` is higher in Change: -1% for the first, 11% for the second.

tested on: Canis familiaris; assay: In vivo percent change in renal blood flow at 30 ug/Kg/min.; assay type: functional, Canis lupus familiaris, Kidney; summary of the method: as §1

First: O=C(NCC(=O)N1CCC[C@H]1C(=O)O)[C@@H](Cc1ccccc1)NC(=O)[C@@H]1CCCN1C(=O)CCCc1ccc(O)cc1 ({Butanoyl(4-(4-HOPh))}-P[dF]GP-OH)
Second: N=C(N)NCCC[C@H](NC(=O)[C@@H]1Cc2ccccc2CN1C(=O)CCCc1ccc(O)cc1)C(=O)O
The Change of the first is lower: 0% for the first, 2% for the second.

tested on: Canis familiaris; assay: In vivo percent change in canine heart rate at 30 ug/Kg/min.; assay type: functional, Canis lupus familiaris; summary of the method: as §1

First: O=C(NCC(=O)N1CCC[C@H]1C(=O)O)[C@@H](Cc1ccccc1)NC(=O)[C@@H]1CCCN1C(=O)CCCc1ccc(O)cc1 ({Butanoyl(4-(4-HOPh))}-P[dF]GP-OH)
Second: N=C(N)NCCC[C@H](NC(=O)[C@@H]1Cc2ccccc2CN1C(=O)CCCc1ccc(O)cc1)C(=O)O
The Change of the first is lower: -2% for the first, 0% for the second.

tested on: Canis familiaris; assay: In vivo percent change in canine renal blood flow (RBF) at 3 ug/Kg/min.; assay type: functional, Canis lupus familiaris, Kidney; summary of the method: as §1

Going from `O=C(NCC(=O)N1CCC[C@H]1C(=O)O)[C@@H](Cc1ccccc1)NC(=O)[C@@H]1CCCN1C(=O)CCCc1ccc(O)cc1` ({Butanoyl(4-(4-HOPh))}-P[dF]GP-OH) to `N=C(N)NCCC[C@H](NC(=O)[C@@H]1Cc2ccccc2CN1C(=O)CCCc1ccc(O)cc1)C(=O)O`, the Change rises from 2% to 7%.

tested on: Canis familiaris; assay: In vivo percent change in canine heart rate at 300 ug/Kg/min.; assay type: functional, Canis lupus familiaris; summary of the method: as §1

Going from `O=C(NCC(=O)N1CCC[C@H]1C(=O)O)[C@@H](Cc1ccccc1)NC(=O)[C@@H]1CCCN1C(=O)CCCc1ccc(O)cc1` ({Butanoyl(4-(4-HOPh))}-P[dF]GP-OH) to `N=C(N)NCCC[C@H](NC(=O)[C@@H]1Cc2ccccc2CN1C(=O)CCCc1ccc(O)cc1)C(=O)O`, the Change rises from -1% to 0%.
